HTRA1 inhibitor: inhibitors of human serine peptidase HTRA1; Q92743; recombinant HTRA1, FP-rhodamine activity-based probe, fluorescence polarization; inhibition, % at 5.96 µM; hit rate 0.5% among 340,000; AID 504803; in the data active means inhibition above about 36%
Target sequence (Q92743 whole entry, looked up): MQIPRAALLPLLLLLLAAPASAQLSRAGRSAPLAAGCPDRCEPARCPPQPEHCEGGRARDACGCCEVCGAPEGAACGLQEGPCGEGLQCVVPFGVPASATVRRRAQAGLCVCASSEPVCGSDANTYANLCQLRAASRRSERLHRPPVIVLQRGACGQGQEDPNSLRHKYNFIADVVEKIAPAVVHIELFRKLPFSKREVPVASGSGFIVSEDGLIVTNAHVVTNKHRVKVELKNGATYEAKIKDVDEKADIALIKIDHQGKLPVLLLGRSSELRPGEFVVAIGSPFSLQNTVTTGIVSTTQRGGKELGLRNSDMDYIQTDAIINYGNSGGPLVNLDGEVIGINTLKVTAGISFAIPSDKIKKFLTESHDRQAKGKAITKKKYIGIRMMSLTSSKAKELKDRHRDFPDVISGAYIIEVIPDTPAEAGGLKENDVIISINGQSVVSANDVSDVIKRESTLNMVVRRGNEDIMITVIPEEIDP
TCR CD3 inh: blocks the human TCR-CD3 interaction; TAMRA-labeled TCR probe fluorescence, biochemical; inhibition, % at 9.4 µM; hit rate 0.37% among 360,000; in the data active means inhibition above about 19%;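 further: recombinant mutant TCR 2C K166C tagged with TAMRA read by polarization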
ABHD4 inh: inhibits mouse alpha/beta hydrolase domain 4; purified mABHD4, FP-Rh probe fluorescence polarization; Q8VD66; inhibition, % at 8.92 µM; hit rate 0.54% among 370,000; AID 720543;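 active means inhibition exceeding the mean over every tested compound plus 3 SD, cut at about 30% in these data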
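system = mouse ABHD4 enzyme, wild type | medium = HEPES pH 7.0, NaCl, Pluronic buffer | also added = FP-Rh probe | incubation = Enzyme–compound pre-incubation 45 min, then probe 60 min, both 25 °C | technique = fluorescence polarization, excitation 525 nm, emission 598 nm, BODIPY TMR filters | controls = S159A mutant high control, sample median low control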
PRMT1 FP inh: blocks human protein arginine methyltransferase 1 | inhibition, % at 2.79 µM | recombinant PRMT1, activity-based probe fluorescence polarization | AID 652257 | Q99873 | hit rate 1.3% among 370,000;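 active means inhibition above about 21% made by adding two undisclosed values, limit read from the data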
SIAE inh: human SIAE inhibition, primary screen | Q9HAT2 | SIAE FP-Rh probe binding, fluorescence polarization | inhibition, % at 9.66 µM | hit rate 0.69% among 370,000;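 active means inhibition above a cutoff: mean of compounds within the control limits plus 3 SD of those, cut at about 17% in these data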
PRMT1 confirm: confirmation of human PRMT1 inhibitors | shares compounds with PRMT1 FP inh | recombinant His-PRMT1, activity-based probe fluorescence polarization | inhibition, % at 2.79 µM | hit rate 42% among 3,300 | AID 687036;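 active means mean inhibition across replicates above the hit cutoff derived for the earlier primary screen, cut at about 22% in these data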
Hits are given with their value. Rows were chosen to be rich in hits. Some 2.6% of all compounds tested hit in one or more screens of this group.

`CCOC(=O)CCCCCC(=O)Nc1ccc2c(c1)C(=O)N([C@H](C)CO)C[C@@H](C)[C@H](CN(C)Cc1ccc3c(c1)OCO3)O2` gave HTRA1 inhibitor inactive, TCR CD3 inh inactive, ABHD4 inh inactive, PRMT1 FP inh inactive and SIAE inh inactive.
Screening CC(CCc1ccccc1)NC(=O)c1ccc(F)cc1 (stereo unspecified) returned HTRA1 inhibitor inactive, TCR CD3 inh inactive, ABHD4 inh inactive, PRMT1 FP inh inactive and SIAE inh inactive.
For COc1ccccc1Cc1c(-c2ccco2)nc2cc(C)c(Br)c(C)n12 the results were TCR CD3 inh inactive, ABHD4 inh inactive, PRMT1 FP inh 31.8, SIAE inh inactive and PRMT1 confirm 24.5.
`CCCCc1c(-c2ccccc2OC)ncn1Cc1ccc(OC)c(Cl)c1` gave TCR CD3 inh inactive, ABHD4 inh inactive, PRMT1 FP inh inactive and SIAE inh inactive.
`O=C(Cc1cccc(NC(=O)C2CCN(S(=O)(=O)c3cccc([N+](=O)[O-])c3)CC2)c1)Nc1cccc(C(=O)N2CCOCC2)c1` gave HTRA1 inhibitor inactive, TCR CD3 inh inactive, ABHD4 inh inactive, PRMT1 FP inh inactive and SIAE inh inactive.
Screening CCOC(=O)CSc1nnc(-c2ccccc2)o1 returned HTRA1 inhibitor inactive, TCR CD3 inh inactive, ABHD4 inh inactive, PRMT1 FP inh inactive and SIAE inh inactive.
For COc1cc(/C=N\Nc2nc3ccccc3[nH]2)cc(OC)c1OC the results were HTRA1 inhibitor inactive, TCR CD3 inh inactive, ABHD4 inh inactive, PRMT1 FP inh inactive and SIAE inh inactive.
For CCCCCCn1ccc(=N)cc1 the results were HTRA1 inhibitor inactive, TCR CD3 inh inactive, ABHD4 inh inactive, PRMT1 FP inh inactive and SIAE inh inactive.
`CCn1c(Cl)c(C=O)s/c1=N\S(=O)(=O)c1ccccc1` gave HTRA1 inhibitor inactive, TCR CD3 inh inactive, ABHD4 inh inactive, PRMT1 FP inh 49, SIAE inh inactive and PRMT1 confirm 27.
`O=C(CSc1nnc(-c2cccs2)n1-c1ccccc1)N1CCCC1` gave HTRA1 inhibitor inactive, TCR CD3 inh inactive, ABHD4 inh inactive, PRMT1 FP inh inactive and SIAE inh inactive.
For CN(C)c1ccc(NC(=O)CSc2nnc(-c3ccco3)c(-c3ccco3)n2)cc1 the results were HTRA1 inhibitor inactive, TCR CD3 inh inactive, ABHD4 inh inactive, PRMT1 FP inh inactive and SIAE inh inactive.
CC(C)N(C(=O)[C@H]1C[C@H](CC(=O)NCCc2ccccn2)C(=O)N2CCc3c([nH]c4cc(-c5ccco5)ccc34)[C@]12C)C(C)C was read as HTRA1 inhibitor inactive, TCR CD3 inh inactive, ABHD4 inh inactive, PRMT1 FP inh 39.7, SIAE inh inactive and PRMT1 confirm inactive.
Screening COc1cc(CN2CCN(c3ncc(Cc4ccccc4)cn3)CC2)cc(OC)c1 returned TCR CD3 inh inactive, ABHD4 inh inactive, PRMT1 FP inh inactive and SIAE inh inactive.
Screening Cc1ccc2cc(CN(C(=O)c3ccco3)c3ccccc3)c(=O)[nH]c2c1 returned HTRA1 inhibitor inactive, TCR CD3 inh inactive, ABHD4 inh inactive, PRMT1 FP inh 52.6, SIAE inh inactive and PRMT1 confirm inactive.
For COc1cccc(N/N=C/c2cccc(Br)c2O)c1 the results were HTRA1 inhibitor inactive, TCR CD3 inh inactive, ABHD4 inh inactive, PRMT1 FP inh inactive and SIAE inh inactive.
C=CCC1(CC=C)CCCN1C(=O)C1CCC(=O)N(CCc2ccccc2)C1 (stereo unspecified) was read as HTRA1 inhibitor inactive, TCR CD3 inh inactive, ABHD4 inh inactive, PRMT1 FP inh inactive and SIAE inh inactive.
For Cc1ccc(S(=O)(=O)c2c(N)n(Cc3ccco3)c3nc4ccccc4nc23)cc1C the results were HTRA1 inhibitor inactive, TCR CD3 inh inactive, ABHD4 inh inactive, PRMT1 FP inh 27.6, SIAE inh inactive and PRMT1 confirm inactive.
For O=C1OCCN1/N=C/c1ccc([N+](=O)[O-])o1 the results were HTRA1 inhibitor inactive, TCR CD3 inh inactive, ABHD4 inh inactive, PRMT1 FP inh inactive and SIAE inh inactive.
For O=c1ccc2cc3c4c(c2o1)CCCN4CCC3 the results were HTRA1 inhibitor inactive, TCR CD3 inh inactive, ABHD4 inh inactive, PRMT1 FP inh 72, SIAE inh inactive and PRMT1 confirm 67.
COC(=O)c1cc2c(c3c4ccccc4n(S(=O)(=O)c4ccc(C)cc4)c13)C(=O)N(Cc1ccccc1)C2 was read as TCR CD3 inh inactive, ABHD4 inh inactive, PRMT1 FP inh inactive and SIAE inh inactive.
O=C(COC(=O)CSc1ccc([N+](=O)[O-])cc1)NCCCc1ccccc1 was read as HTRA1 inhibitor inactive, TCR CD3 inh inactive, ABHD4 inh inactive, PRMT1 FP inh 41.9, SIAE inh inactive and PRMT1 confirm inactive.
For Cc1ccc2c(CC(=O)N(C)c3c(N)n(Cc4ccccc4)c(=O)[nH]c3=O)coc2c1 the results were HTRA1 inhibitor inactive, TCR CD3 inh inactive, ABHD4 inh inactive, PRMT1 FP inh 94, SIAE inh inactive and PRMT1 confirm inactive.
`Cc1cc(C)nc(N2N=C(C(C)(C)C)CC2=O)n1` gave HTRA1 inhibitor inactive, TCR CD3 inh inactive, ABHD4 inh inactive, PRMT1 FP inh 41.2, SIAE inh inactive and PRMT1 confirm inactive.
Screening CC(C)C(=O)Nc1ccc(C(=O)N/N=C/c2cc(Br)cc(Br)c2O)cc1 returned HTRA1 inhibitor inactive, TCR CD3 inh inactive, ABHD4 inh inactive, PRMT1 FP inh inactive and SIAE inh inactive.
Screening CC(C)CCN(C(=O)C1CSC2(C)CCC(=O)N12)c1c(N)n(Cc2ccccc2)c(=O)[nH]c1=O (stereo unspecified) returned HTRA1 inhibitor inactive, TCR CD3 inh inactive, ABHD4 inh inactive, PRMT1 FP inh inactive and SIAE inh inactive.
CCOC(=O)C1=C(CSc2nc3c(cc2C#N)CCC3)OC(N)=C(C#N)C1c1ccccc1 (stereo unspecified) was read as HTRA1 inhibitor inactive, TCR CD3 inh inactive, ABHD4 inh inactive, PRMT1 FP inh 46.1, SIAE inh inactive and PRMT1 confirm inactive.
`O=C1CS/C(=C\S(=O)(=O)c2ccc(Cl)cc2)N1` gave HTRA1 inhibitor inactive, TCR CD3 inh inactive, ABHD4 inh inactive, PRMT1 FP inh 32, SIAE inh inactive and PRMT1 confirm 22.
For CC(=O)Nc1ccc(S(=O)(=O)NCCSCc2ccco2)cc1 the results were HTRA1 inhibitor inactive, TCR CD3 inh inactive, ABHD4 inh inactive, PRMT1 FP inh 28, SIAE inh inactive and PRMT1 confirm 61.
`CCN(C(=O)CN1CCN(c2ccc(O)cc2)CC1)c1c(N)n(Cc2ccccc2)c(=O)[nH]c1=O` gave HTRA1 inhibitor inactive, TCR CD3 inh inactive, ABHD4 inh inactive, PRMT1 FP inh 27, SIAE inh inactive and PRMT1 confirm inactive.
For Cc1ccc(C(=O)N2CCN(c3ccc(NC(=O)c4cccnc4)cc3)CC2)cc1 the results were HTRA1 inhibitor inactive, TCR CD3 inh inactive, ABHD4 inh inactive, PRMT1 FP inh inactive and SIAE inh inactive.
`Cn1nnnc1Sc1ncnc2scc(-c3ccc[nH]3)c12` gave HTRA1 inhibitor inactive, TCR CD3 inh inactive, ABHD4 inh inactive, PRMT1 FP inh 31, SIAE inh inactive and PRMT1 confirm inactive.
